Compound activity: PubChem, The Scripps Research Institute Molecular Screening Center
Sampled rows, rich in hits. Any-hit rate of the full collection: about 3.1%.
CHO parental Ca: ATP-evoked calcium signal inhibitors, parental CHO, primary screen, counter-screen for OX1R antagonist project, cell-based, fluorescence, Fluo-8 calcium dye. parental CHO-K1, ATP-induced calcium, Fluo-8 fluorescence. inhibition, % at 5.6 µM. actives 0.63% (n = 330,000). AID 463079, 2010;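 active means inhibition above that plate's mean sample inhibition plus 3 SD, cut at about 26% in these data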
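Material: Parental CHO cells | Reagent: ATP | Compound dosing: Single nominal dose of 5.6 µM per compound | Detection: Intracellular calcium via Fluo-8 no-wash fluorescent dye | Read-out: % inhibition of ATP-induced calcium mobilization | Benchmarks: Low control ATP plus DMSO, high control DMSO only | Replicates: Singlicate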
GPR7 antagonist: GPR7 receptor antagonists, primary screen, cell-based, fluorescence, single concentration | Neuropeptides B/W receptor type 1 (Homo sapiens), P48145 | GPR7-expressing cells, fluorescence antagonist assay | inhibition, % at 4.4 µM | actives 1.1% (n = 290,000); in the data active means inhibition above about 16%, passing the limit was not always enough;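 further: cells stimulated with the agonist NPW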
GalR3 antag: GalR3 antagonists in HEK293 cells, primary screen, cell-based, fluorescence readout; Galanin receptor type 3 (Homo sapiens), O60755; HEK293 GalR3-CNG cAMP membrane potential fluorescence; galR3 body fused to GalR1 C-terminus; inhibition, % at 3 µM; actives 0.44% (n = 360,000); AID 651719, 2012;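 active means inhibition above the screen-wide average plus 3 SD, cut at about 13% in these data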;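 further: forskolin and galanin both at EC90 stimulate the cells; cAMP rise reported by CNG channel membrane potential dye signal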
OX1R antag-1: OX1R (HCRTR1) antagonists, primary screen, fluorescence, CHO/OX1R cells, Fluo-8 calcium, orexin A; Fluo-8 calcium fluorescence; inhibition, % at 5 µM; actives 0.43% (n = 330,000); AID 434989, 2010;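 active means inhibition above its plate's threshold, mean inhibition of all tested compounds on the plate plus 3 SD, cut at about 37% in these data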
Target sequence (O43613 whole entry, looked up): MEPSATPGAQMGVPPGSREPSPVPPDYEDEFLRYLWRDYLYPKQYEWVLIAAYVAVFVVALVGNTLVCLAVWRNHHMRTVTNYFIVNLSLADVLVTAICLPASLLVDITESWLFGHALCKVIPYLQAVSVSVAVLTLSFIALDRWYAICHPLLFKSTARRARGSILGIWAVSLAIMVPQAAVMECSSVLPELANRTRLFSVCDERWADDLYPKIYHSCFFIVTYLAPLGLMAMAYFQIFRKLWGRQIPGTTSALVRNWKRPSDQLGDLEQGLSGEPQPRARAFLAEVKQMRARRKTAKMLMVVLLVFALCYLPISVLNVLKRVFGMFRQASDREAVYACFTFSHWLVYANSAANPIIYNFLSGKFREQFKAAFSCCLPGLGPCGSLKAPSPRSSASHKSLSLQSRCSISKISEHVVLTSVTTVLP
OX1R antag-2: antagonists of human orexin 1 receptor (OX1R); actives 1.8% (n = 330,000); OX1R-expressing cells, FRET antagonist read-out; inhibition, % at 6.6 µM; Orexin/Hypocretin receptor type 1 (Homo sapiens), O43613; AID 485270, 2010; in the data active means inhibition mostly above about 38%, no sharp cut-off; inactive means mostly below about 40%
GPR7 antag cf: GPR7 receptor antagonists, confirmation, cell-based, fluorescence, single concentration; shares compounds with GPR7 antagonist; GPR7-expressing cells, calcium fluorescence antagonist mode; inhibition, % at 4.4 µM; actives 52% (n = 2,400); in the data active means inhibition above about 24%;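 further: stimulated with the GPR7 agonist NPW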
MCHR1 antag: MCHR1 antagonists in cells, counter-screen for GPR7 antagonist project, cell-based, fluorescence, human | AID 2148, 2009 | actives 62% (n = 2,400) | MCHR1-expressing cells, fluorescence antagonist assay | inhibition, % at 4.4 µM | shares compounds with GPR7 antagonist; in the data active means inhibition above about 22%
Numbers stand for hits; 0 = inactive; - = no result given.

SMILES	CHO parental Ca	GPR7 antagonist	GalR3 antag	OX1R antag-1	OX1R antag-2	GPR7 antag cf	MCHR1 antag
CCc1cccc(CC)c1NC(=O)COC(=O)C1(c2ccc(Cl)cc2)CCCC1	0	42	0	0	0	36	51
CCN(CC)C(=O)C1=C(C)N(CCCOC)C(=O)C(CC(=O)NCc2cccc3ccccc23)C1 (centres undefined)	-	-	0	-	-	-	-
CC(=O)c1ccc(S(=O)(=O)N2CCN(C(=O)CSc3ccc(C)c(C)c3)CC2)cc1	0	34.8	0	0	0	0	0
c1ccc(-c2csc3ncnc(NCC4COc5ccccc5O4)c23)cc1 (centres undefined)	79	50	88	0	0	54	63
COc1ccc(N2CCc3c(C)nc4c(OC)cc(OC)cc4c32)cc1	0	0	0	0	0	-	-
COC(=O)CC1C(=O)NCCN1C(=O)c1cc([N+](=O)[O-])ccc1Cl (centres undefined)	0	0	0	0	0	-	-
COc1ccc(N=C2SCC(=O)N2CCc2ccc(OC)c(OC)c2)cc1	0	0	0	0	0	-	-
COc1cc(/C=C(\CC(=O)O)c2nc3ccccc3s2)ccc1OCC(=O)Nc1ccccc1F	-	-	0	-	-	-	-
COCc1ccc([C@@H]2C[C@H]3CN(Cc4ccccc4C)C(=O)[C@]34CCCN24)o1	0	0	0	0	0	-	-
Cc1nnn(-c2nonc2N)c1C(=O)NNC(=O)c1ccc(Cl)c(Cl)c1	0	0	0	0	0	-	-
CC(C)c1ccc(C(C)NC(=S)NC2CCCCC2)cc1 (centres undefined)	-	0	0	-	-	-	-
CCCc1cc(=O)n2[nH]c(C)nc2n1	0	0	0	0	0	-	-
CCN(c1cccc(C)c1)S(=O)(=O)c1cccc2nsnc12	0	23	0	0	0	0	39
Cc1ccc(NC(=O)COc2ccccc2CNC(C)(C)CC(C)(C)C)cc1	0	25	0	0	0	35	46
CC(C)Cc1ccc(C(C)C(N)=NCCc2ccccc2)cc1 (centres undefined)	-	51.8	0	-	-	39.2	54.1
O=C(CSc1nnc(Cc2cccs2)n1Cc1ccco1)Nc1cccc(Cl)c1	0	21.2	0	0	0	24.6	33.1
CCc1ccccc1NC(=O)CN1C(=O)C2CCCN2c2ncc(Cl)cc21 (centres undefined)	0	38	0	0	0	34	0
CC(=O)Nc1cccc(C(=O)N/N=C/c2c[nH]c3ccccc23)c1	0	0	0	0	0	-	-
CCOC(=O)C1(Cc2ccccc2C)CCCN(C(=O)c2sccc2C)C1 (centres undefined)	0	43	0	0	0	0	48
Cc1cc(NC(=O)c2ccc(Cl)c(S(=O)(=O)N3CCCCC3)c2)no1	0	0	0	0	0	-	-
CN1CCCN(C(=O)c2cc(-c3ccc(Cl)c(Cl)c3Cl)nc3ccccc23)CC1	0	21.2	0	0	0	31.4	39.2
O=S(=O)(c1cccs1)N1CCN(Cc2cccc(F)c2)CC1	0	30	0	0	0	0	0
CN(C)CCCN(C(=O)c1ccc(S(=O)(=O)N2CCCCCC2)cc1)c1nc2c(F)cc(F)cc2s1	0	-	0	0	0	-	-
Cc1ccc(NC(=O)CCNCc2ccco2)cc1S(=O)(=O)N(C)C	0	0	0	0	0	-	-
O=C(NCCc1ccccc1F)C1CCCN1S(=O)(=O)c1ccc2ccccc2c1 (centres undefined)	0	23	0	0	0	0	22
Cc1ccc(NC2SC(=O)N(Cc3cccc(C(=O)O)c3)C2=O)cc1 (centres undefined)	0	29	0	0	0	0	0
O=C(c1cc(COc2ccc(F)c(F)c2)on1)N1CCN(C2CCCCC2)C(=O)C1	0	27	0	0	0	0	0
Cc1ccc(C(=O)NC(=S)N2CCCC2)cc1	0	0	0	0	0	-	-
